Activity calls are given as the source filed them. The calls are words filed in the database; no cut-off is given here.
Key:
Rattus norvegicus = test: Apparent volume of distribution at steady state in Sprague-Dawley rat at 20 mg/kg, ip administered as single dose by HPLC analysis; type: ADME, organism-based; conditions: in vivo
A549 [1] = test: Induction of apoptosis in human A549 cells assessed as necrotic cells at 1 uM after 48 hrs by annexin V-FITC/propidium iodide staining based flow cytometry (reference value: […]%); type: functional
Hep 3B2 [2] = test: Downregulation of CDK4 protein expression in human Hep3B cells after 48 hrs by Western blot method; type: functional, cell-based
A549 [3] = test: Induction of apoptosis in human A549 cells assessed as early apoptotic cells at 10 uM after 48 hrs by annexin V-FITC/propidium iodide staining based flow cytometry (reference value: 0.41%); type: functional
T47D [4] = test: Induction of apoptosis in human T47D cells assessed as live cells at 1 uM after 48 hrs by annexin V-FITC/propidium iodide staining based flow cytometry (reference value: 85.3%); type: functional
MDA-MB-231 [5] = test: Induction of apoptosis in human MDA-MB-231 cells assessed as necrotic cells at 10 uM after 48 hrs by annexin V-FITC/propidium iodide staining based flow cytometry (reference value: […]); type: functional
Histone deacetylase 1 [6] = target: T1, Histone deacetylase 1 (Homo sapiens, UniProt Q13547); test: Inhibition of HDAC1 in human A549 cells assessed as increase in acetylated histone-H3 level at 0.1 to 1 uM after 24 hrs by immunofluorescence assay; type: cell-based
T1 sequence (Q13547 whole entry): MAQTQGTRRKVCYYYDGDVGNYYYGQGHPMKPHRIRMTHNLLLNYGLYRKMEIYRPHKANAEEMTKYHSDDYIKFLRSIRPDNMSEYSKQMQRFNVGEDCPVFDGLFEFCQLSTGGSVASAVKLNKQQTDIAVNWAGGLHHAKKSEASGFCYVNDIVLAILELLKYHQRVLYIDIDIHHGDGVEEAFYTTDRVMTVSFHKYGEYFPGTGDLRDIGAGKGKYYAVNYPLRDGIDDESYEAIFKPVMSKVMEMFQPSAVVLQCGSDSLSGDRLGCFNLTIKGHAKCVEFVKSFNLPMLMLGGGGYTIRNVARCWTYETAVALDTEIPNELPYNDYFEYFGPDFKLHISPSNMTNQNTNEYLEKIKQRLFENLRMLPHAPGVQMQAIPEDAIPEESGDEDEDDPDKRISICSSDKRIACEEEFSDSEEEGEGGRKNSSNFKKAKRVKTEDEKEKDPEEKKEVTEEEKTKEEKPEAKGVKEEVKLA

T47D [7] = test: Induction of apoptosis in human T47D cells assessed as necrotic cells at 10 uM after 48 hrs by annexin V-FITC/propidium iodide staining based flow cytometry (reference value: 0.8%); type: functional
Hep 3B2 [8] = test: Downregulation of Cyclin-D1 protein expression in human Hep3B cells after 48 hrs by Western blot method; type: functional, cell-based
Method in brief: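 Treated cells were lysed and CDK4 and cyclin D1 protein levels were assessed by Western blot.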

T47D [9] = test: Induction of apoptosis in human T47D cells assessed as reduction in Bcl2 protein expression after 48 hrs by Western blot method; type: functional, cell-based
Method in brief: (§1)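 Cells were treated with or without test agent, alongside a control, for 48h. They were then lysed and analysed by Western blot for Bcl-2 protein and cleaved caspase 3.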

MDA-MB-231 [10] = test: Induction of apoptosis in human MDA-MB-231 cells assessed as live cells at 5 uM after 48 hrs by annexin V-FITC/propidium iodide staining based flow cytometry (reference value: 98.1%); type: functional
T47D [11] = test: Induction of apoptosis in human T47D cells assessed as live cells at 10 uM after 48 hrs by annexin V-FITC/propidium iodide staining based flow cytometry (reference value: 85.3%); type: functional
CDK4/CDK9 (Homo sapiens) = CDK4/CDK9 (Homo sapiens) (UniProt P11802+P50750); test: Inhibition of CDK4/CDK9 in human HepG2 cells assessed as reduction in Rb phosphorylation at Ser807/811 residues at 1 uM after 48 hrs by Western blot method; type: cell-based
CDK4/CDK9 (Homo sapiens), sequence (P11802 whole entry, looked up): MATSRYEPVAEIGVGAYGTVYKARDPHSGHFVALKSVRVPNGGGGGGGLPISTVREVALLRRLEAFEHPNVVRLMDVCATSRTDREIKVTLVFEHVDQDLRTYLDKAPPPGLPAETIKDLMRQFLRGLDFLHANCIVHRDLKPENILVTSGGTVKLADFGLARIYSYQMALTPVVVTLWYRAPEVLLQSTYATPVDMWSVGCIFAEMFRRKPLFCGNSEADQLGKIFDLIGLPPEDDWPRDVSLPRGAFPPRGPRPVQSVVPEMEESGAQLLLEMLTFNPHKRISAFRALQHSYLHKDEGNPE
CDK4/CDK9 (Homo sapiens), sequence (P50750 whole entry, looked up): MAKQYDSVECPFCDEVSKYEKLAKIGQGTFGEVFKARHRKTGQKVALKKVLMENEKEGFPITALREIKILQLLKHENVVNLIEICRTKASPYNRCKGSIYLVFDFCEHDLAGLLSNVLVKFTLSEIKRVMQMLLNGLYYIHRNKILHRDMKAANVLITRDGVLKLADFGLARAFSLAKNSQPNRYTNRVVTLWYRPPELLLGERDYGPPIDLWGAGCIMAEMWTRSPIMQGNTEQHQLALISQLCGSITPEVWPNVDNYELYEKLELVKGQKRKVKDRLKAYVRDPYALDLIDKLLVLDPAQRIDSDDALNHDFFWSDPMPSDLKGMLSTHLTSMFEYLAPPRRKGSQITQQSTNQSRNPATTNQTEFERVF

MDA-MB-231 [12] = test: Induction of apoptosis in human MDA-MB-231 cells assessed as necrotic cells at 1 uM after 48 hrs by annexin V-FITC/propidium iodide staining based flow cytometry (reference value: […]); type: functional
A549 [13] = test: Induction of apoptosis in human A549 cells assessed as late apoptotic cells at 10 uM after 48 hrs by annexin V-FITC/propidium iodide staining based flow cytometry (reference value: 0.88%); type: functional
Histone deacetylase 1 [14] = target: T1, Histone deacetylase 1; test: Inhibition of HDAC1 in human NCI-H460 cells assessed as increase in p53 phosphorylation at Ser15 residue at 1 to 5 uM after 48 hrs by Western blot method; type: cell-based
[15] = Tmax in Sprague-Dawley rat at 20 mg/kg, po administered as single dose by HPLC analysis; type: ADME, organism-based; conditions: in vivo
MDA-MB-231 [16] = test: Cell cycle arrest in human MDA-MB-231 cells assessed as decrease in S-phase at 625 nM after 24 hrs by propidium iodide staining based flow cytometry; type: functional
Method in brief: (§2)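 Cells were exposed for 24 h to a range of concentrations (625 nM, 2.5 and 10 µM), with DMSO vehicle as control. They were then stained with propidium iodide and analysed by flow cytometry to obtain the percentages of cells in G0/G1, S and G2 phases.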

MDA-MB-231 [17] = test: Cell cycle arrest in human MDA-MB-231 cells assessed as accumulation at G0/G1 phase at 625 nM after 24 hrs by propidium iodide staining based flow cytometry; type: functional; method in brief: as §2
HepG2 [18] = test: Induction of apoptosis in human HepG2 cells assessed as early apoptotic cells at 1 uM after 48 hrs by annexin V-FITC/propidium iodide staining based flow cytometry (reference value: 0.3%); type: functional
A549 [19] = test: Downregulation of CDK4 protein expression in human A549 cells after 48 hrs by Western blot method; type: functional, cell-based
NCI-H460 [20] = test: Induction of apoptosis in human NCI-H460 cells assessed as caspase-3 cleavage after 48 hrs by Western blot method; type: functional, cell-based; method in brief: as §1
NCI-H460 [21] = test: Induction of apoptosis in human NCI-H460 cells assessed as necrotic cells at 10 uM after 48 hrs by annexin V-FITC/propidium iodide staining based flow cytometry (reference value: 1.34%); type: functional
T47D [22] = test: Induction of apoptosis in human T47D cells assessed as early apoptotic cells at 5 uM after 48 hrs by annexin V-FITC/propidium iodide staining based flow cytometry (reference value: 7.7%); type: functional
HepG2 [23] = test: Induction of apoptosis in human HepG2 cells assessed as necrotic cells at 10 uM after 48 hrs by annexin V-FITC/propidium iodide staining based flow cytometry (reference value: 2.32%); type: functional
[24] = Cmax in Sprague-Dawley rat at 20 mg/kg, ip administered as single dose by HPLC analysis; type: ADME, organism-based; parameters: dose 20 mg/kg, route intraperitoneal; conditions: in vivo
MDA-MB-231 [25] = test: Induction of apoptosis in human MDA-MB-231 cells assessed as early apoptotic cells at 1 uM after 48 hrs by annexin V-FITC/propidium iodide staining based flow cytometry (reference value: 0.4%); type: functional
Histone deacetylase 1 [26] = target: T1, Histone deacetylase 1; test: Inhibition of HDAC1 in human Hep3B cells assessed as increase in acetylated-histone H3 level at 1 to 5 uM after 48 hrs by Western blot method; type: cell-based
HepG2 [27] = test: Cell cycle arrest in human HepG2 cells assessed as decrease in S-phase at 625 nM after 24 hrs by propidium iodide staining based flow cytometry; type: functional; method in brief: as §2
T47D [28] = test: Induction of apoptosis in human T47D cells after 48 hrs by annexin V-FITC/propidium iodide staining based flow cytometry; type: functional, cell-based
[29] = target: High affinity nerve growth factor receptor (Homo sapiens, UniProt P04629); test: Inhibition of recombinant human N-terminal His6-tagged TrkA (440-end residues) expressed in baculovirus infected sf21 cells
High affinity nerve growth factor receptor, sequence (P04629 whole entry): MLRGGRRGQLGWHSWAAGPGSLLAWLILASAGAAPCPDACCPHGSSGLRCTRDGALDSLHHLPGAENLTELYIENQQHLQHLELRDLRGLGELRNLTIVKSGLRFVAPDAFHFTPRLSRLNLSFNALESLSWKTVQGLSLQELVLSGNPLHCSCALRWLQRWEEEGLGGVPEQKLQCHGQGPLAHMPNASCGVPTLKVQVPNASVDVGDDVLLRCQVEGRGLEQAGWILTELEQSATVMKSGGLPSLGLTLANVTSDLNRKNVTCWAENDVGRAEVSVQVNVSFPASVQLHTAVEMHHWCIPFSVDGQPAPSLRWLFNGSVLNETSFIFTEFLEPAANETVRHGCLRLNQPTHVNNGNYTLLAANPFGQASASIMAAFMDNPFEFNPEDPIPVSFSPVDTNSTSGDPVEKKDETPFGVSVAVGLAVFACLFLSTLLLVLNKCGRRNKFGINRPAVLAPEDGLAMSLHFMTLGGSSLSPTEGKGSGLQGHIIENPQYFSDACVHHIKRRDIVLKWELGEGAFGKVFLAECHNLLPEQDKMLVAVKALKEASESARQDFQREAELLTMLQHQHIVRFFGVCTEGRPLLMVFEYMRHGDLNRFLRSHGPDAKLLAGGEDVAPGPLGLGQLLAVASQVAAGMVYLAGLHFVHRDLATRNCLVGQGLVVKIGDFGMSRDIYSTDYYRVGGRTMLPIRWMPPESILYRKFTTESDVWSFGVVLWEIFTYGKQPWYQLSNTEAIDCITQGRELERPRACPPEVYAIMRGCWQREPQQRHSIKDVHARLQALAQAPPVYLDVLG

NCI-H460 [30] = test: Induction of apoptosis in human NCI-H460 cells assessed as late apoptotic cells at 5 uM after 48 hrs by annexin V-FITC/propidium iodide staining based flow cytometry (reference value: 1.29%); type: functional
T47D [31] = test: Induction of apoptosis in human T47D cells assessed as late apoptotic cells at 5 uM after 48 hrs by annexin V-FITC/propidium iodide staining based flow cytometry (reference value: 6.16%); type: functional
Hep 3B2 [32] = test: Cytotoxicity against human Hep3B cells assessed as reduction in cell viability after 72 hrs by CCK8 assay
[33] = Clearance in Sprague-Dawley rat at 20 mg/kg, iv administered as single dose by HPLC analysis; type: ADME, organism-based; conditions: in vivo

CN(C)C(=O)c1cc2cnc(Nc3ccc(NC(=O)CCCCCCC(=O)NO)cc3)nc2n1C1CCCC1
Vdss(app) (Rattus norvegicus): 119.94 L/kg | Activity (A549 [1]): 6.67% | Activity (Hep 3B2 [2]): Dose-dependent effect | Activity (A549 [3]): 5.95% | Activity (T47D [4]): 88.3% | Activity (MDA-MB-231 [5]): 1.21% | inhibition (Histone deacetylase 1 [6]): Active | Activity (T47D [7]): 2.62% | Activity (Hep 3B2 [8]): Dose-dependent effect | Activity (T47D [9]): Active | Activity (MDA-MB-231 [10]): 90.3% | Activity (T47D [11]): 43.2% | inhibition (CDK4/CDK9 (Homo sapiens)): Active | Activity (MDA-MB-231 [12]): 1.65% | Activity (A549 [13]): 27.7% | inhibition (Histone deacetylase 1 [14]): Active | Tmax [15]: 1.8 h | Activity (MDA-MB-231 [16]): Active | Activity (MDA-MB-231 [17]): Active | Activity (HepG2 [18]): 2.6% | Activity (A549 [19]): Dose-dependent effect | Activity (NCI-H460 [20]): Active | Activity (NCI-H460 [21]): 5.58% | Activity (T47D [22]): 14.1% | Activity (HepG2 [23]): 5.75% | Cmax [24]: 0.36 µg/mL | Activity (MDA-MB-231 [25]): 0.78% | inhibition (Histone deacetylase 1 [26]): Active | Activity (HepG2 [27]): Active | Activity (T47D [28]): Dose-dependent effect | IC50 [29]: 0.031 µM | Activity (NCI-H460 [30]): 5.38% | Activity (T47D [31]): 8.44% | IC50 (Hep 3B2 [32]): 1.24 µM | clearance [33]: 4.14 L/h/kg
